Experimental data as given in ChEMBL document CHEMBL4689842, “EUbOPEN Chemogenomics Library wave 1” (2021).
Several values for one entry are separate records, joined by “and”; a condition that tells them apart may be missing. Equal values may be shown once.

Test system: U2OS
Assay: Multiplex assay against U2OS
Format: toxicity, cell-based
Settings: human
In short: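 Live cells were stained at seeding with Hoechst33342, BioTracker Green Microtubule Cytoskeleton Dye, MitoTracker Red and Annexin V Alexa Fluor 680, then imaged on a CQ1 microscope at 37°C and 5% CO2 after compound addition. CellPathfinder machine-learning gating split cells into Hoechst high-intensity objects or normal cells. Normal cells were split into healthy, pyknosed or fragmented nuclei, and pyknosed cells into mitotic or apoptotic. Tubulin, mitochondrial-mass and membrane-permeability phenotypes are per cents of healthy-nucleus cells.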

[1] = 12 h, 10 µM, compound concentration 10 uM, replicate 1
[2] = 12 h, 10 µM, compound concentration 10 uM, replicate 2
[3] = 24 h, 10 µM, compound concentration 10 uM, replicate 1
[4] = 24 h, 10 µM, compound concentration 10 uM, replicate 2
[5] = 48 h, 10 µM, compound concentration 10 uM, replicate 1
[6] = 48 h, 10 µM, compound concentration 10 uM, replicate 2
[7] = 12 h, 1 µM, compound concentration 1 uM, replicate 1
[8] = 12 h, 1 µM, compound concentration 1 uM, replicate 2
[9] = 24 h, 1 µM, compound concentration 1 uM, replicate 1
[10] = 24 h, 1 µM, compound concentration 1 uM, replicate 2
[11] = 48 h, 1 µM, compound concentration 1 uM, replicate 1
[12] = 48 h, 1 µM, compound concentration 1 uM, replicate 2

## CN1CCN(C(=O)C(C)(C)c2ccc(C(=O)Nc3cn4cc(-c5ccncc5)ccc4n3)cc2)CC1 [T3-CLK]
[1]
  Population Apoptotic (%): 37% and 22%
  Population Healthy Nuclei (%): 90% and 71% and 89%
  Population Hoechst High Intensity Objects (%): 5%
  Population Mitotic Cells (%): 62% and 77%
  Population Normal (%): 94%
  Population Pyknosed Nuclei (%): 10% and 7%
  Total Cell Count: 128 and 143 and 333
[2]
  Population Healthy Nuclei (%): 88% and 70% and 87%
  Population Hoechst High Intensity Objects (%): 6% and 7% and 9%
  Population Membrane Permeable-Phenotype (%): 62% and 21% and 25%
  Population Mitotic Cells (%): 50% and 100% and 66%
  Population Normal (%): 93% and 92% and 90%
  Population Pyknosed Nuclei (%): 5% and 11% and 3%
[3]
  Population Apoptotic (%): 36% and 62% and 33%
  Population Fragmented Nuclei (%): 11% and 21% and 8%
  Population Healthy Nuclei (%): 81% and 64% and 77%
  Population Hoechst High Intensity Objects (%): 5% and 10% and 6%
  Population Membrane Permeable-Phenotype (%): 52% and 26% and 34%
  Population Mitotic Cells (%): 63% and 37% and 66%
  Population Normal (%): 94% and 90% and 93%
  Population Pyknosed Nuclei (%): 6% and 13% and 14%
  Total Cell Count: 137 and 141 and 262
[4]
  Population Apoptotic (%): 50% and 22%
  Population Fragmented Nuclei (%): 29% and 22% and 15%
  Population Healthy Nuclei (%): 58% and 66% and 70%
  Population Hoechst High Intensity Objects (%): 12% and 9%
  Population Membrane Permeable-Phenotype (%): 17% and 19%
  Population Mitotic Cells (%): 50% and 77%
  Population Normal (%): 87%
  Population Pyknosed Nuclei (%): 11%
[5]
  Population Apoptotic (%): 73%
  Population Fragmented Nuclei (%): 34%
  Population Healthy Nuclei (%): 15%
  Population Hoechst High Intensity Objects (%): 16%
  Population Membrane Permeable-Phenotype (%): 56%
  Population Mitochondria Different-Phenotype (%): 87%
  Population Mitotic Cells (%): 26%
  Population Normal (%): 83%
  Population Pyknosed Nuclei (%): 50%
  Population Tubulin-Different-Phenotype (%): 100%
  Total Cell Count: 145
[6]
  Population Apoptotic (%): 61%
  Population Fragmented Nuclei (%): 28%
  Population Healthy Nuclei (%): 36%
  Population Hoechst High Intensity Objects (%): 23%
  Population Membrane Permeable-Phenotype (%): 63%
  Population Mitochondria Different-Phenotype (%): 81%
  Population Mitotic Cells (%): 38%
  Population Normal (%): 76%
  Population Pyknosed Nuclei (%): 35%
  Population Tubulin-Different-Phenotype (%): 90%
  Total Cell Count: 57

## O=C(Cc1ccc(-c2ccc(OCCN3CCOCC3)cc2)cn1)NCc1ccccc1 [TIRBANIBULIN]
[7]
  Population Apoptotic (%): 52%
  Population Fragmented Nuclei (%): 10%
  Population Healthy Nuclei (%): 76%
  Population Hoechst High Intensity Objects (%): 7%
  Population Membrane Permeable-Phenotype (%): 8%
  Population Mitochondria Different-Phenotype (%): 20%
  Population Mitotic Cells (%): 47%
  Population Normal (%): 92%
  Population Pyknosed Nuclei (%): 12%
  Population Tubulin-Different-Phenotype (%): 19%
  Total Cell Count: 172
[8]
  Population Apoptotic (%): 0%
  Population Fragmented Nuclei (%): 5%
  Population Healthy Nuclei (%): 90%
  Population Hoechst High Intensity Objects (%): 12%
  Population Membrane Permeable-Phenotype (%): 9%
  Population Mitochondria Different-Phenotype (%): 21%
  Population Mitotic Cells (%): 100%
  Population Normal (%): 87%
  Population Pyknosed Nuclei (%): 4%
  Population Tubulin-Different-Phenotype (%): 12%
  Total Cell Count: 108
[1]
  Population Apoptotic (%): 21%
  Population Fragmented Nuclei (%): 10%
  Population Healthy Nuclei (%): 72%
  Population Hoechst High Intensity Objects (%): 10%
  Population Membrane Permeable-Phenotype (%): 8%
  Population Mitochondria Different-Phenotype (%): 16%
  Population Mitotic Cells (%): 78%
  Population Normal (%): 89%
  Population Pyknosed Nuclei (%): 16%
  Population Tubulin-Different-Phenotype (%): 10%
  Total Cell Count: 169
[2]
  Population Apoptotic (%): 50%
  Population Fragmented Nuclei (%): 13%
  Population Healthy Nuclei (%): 78%
  Population Membrane Permeable-Phenotype (%): 4%
  Population Mitochondria Different-Phenotype (%): 19%
  Population Mitotic Cells (%): 50%
  Population Pyknosed Nuclei (%): 7%
  Population Tubulin-Different-Phenotype (%): 12%
  Total Cell Count: 81
[9]
  Population Apoptotic (%): 34%
  Population Fragmented Nuclei (%): 20%
  Population Healthy Nuclei (%): 50%
  Population Hoechst High Intensity Objects (%): 8%
  Population Membrane Permeable-Phenotype (%): 9%
  Population Mitochondria Different-Phenotype (%): 35%
  Population Mitotic Cells (%): 65%
  Population Normal (%): 91%
  Population Pyknosed Nuclei (%): 29%
  Population Tubulin-Different-Phenotype (%): 21%
  Total Cell Count: 227
[10]
  Population Apoptotic (%): 61%
  Population Fragmented Nuclei (%): 16%
  Population Healthy Nuclei (%): 66%
  Population Hoechst High Intensity Objects (%): 9%
  Population Membrane Permeable-Phenotype (%): 6%
  Population Mitochondria Different-Phenotype (%): 44%
  Population Mitotic Cells (%): 38%
  Population Normal (%): 90%
  Population Pyknosed Nuclei (%): 17%
  Population Tubulin-Different-Phenotype (%): 10%
  Total Cell Count: 155
[3]
  Population Apoptotic (%): 34%
  Population Fragmented Nuclei (%): 15%
  Population Healthy Nuclei (%): 64%
  Population Hoechst High Intensity Objects (%): 8%
  Population Membrane Permeable-Phenotype (%): 8%
  Population Mitochondria Different-Phenotype (%): 46%
  Population Mitotic Cells (%): 65%
  Population Normal (%): 91%
  Population Pyknosed Nuclei (%): 20%
  Population Tubulin-Different-Phenotype (%): 11%
  Total Cell Count: 160
[4]
  Population Apoptotic (%): 66%
  Population Fragmented Nuclei (%): 19%
  Population Healthy Nuclei (%): 57%
  Population Hoechst High Intensity Objects (%): 10%
  Population Membrane Permeable-Phenotype (%): 10%
  Population Mitochondria Different-Phenotype (%): 40%
  Population Mitotic Cells (%): 33%
  Population Normal (%): 89%
  Population Pyknosed Nuclei (%): 23%
  Population Tubulin-Different-Phenotype (%): 13%
  Total Cell Count: 82
[11]
  Population Apoptotic (%): 67%
  Population Fragmented Nuclei (%): 24%
  Population Healthy Nuclei (%): 40%
  Population Hoechst High Intensity Objects (%): 9%
  Population Membrane Permeable-Phenotype (%): 7%
  Population Mitochondria Different-Phenotype (%): 39%
  Population Mitotic Cells (%): 32%
  Population Normal (%): 90%
  Population Pyknosed Nuclei (%): 35%
  Population Tubulin-Different-Phenotype (%): 25%
  Total Cell Count: 340
[12]
  Population Apoptotic (%): 75%
  Population Fragmented Nuclei (%): 22%
  Population Healthy Nuclei (%): 45%
  Population Hoechst High Intensity Objects (%): 11%
  Population Membrane Permeable-Phenotype (%): 29%
  Population Mitochondria Different-Phenotype (%): 64%
  Population Mitotic Cells (%): 25%
  Population Normal (%): 88%
  Population Pyknosed Nuclei (%): 32%
  Population Tubulin-Different-Phenotype (%): 35%
  Total Cell Count: 239
[5]
  Population Apoptotic (%): 64%
  Population Fragmented Nuclei (%): 24%
  Population Healthy Nuclei (%): 32%
  Population Hoechst High Intensity Objects (%): 10%
  Population Membrane Permeable-Phenotype (%): 15%
  Population Mitochondria Different-Phenotype (%): 63%
  Population Mitotic Cells (%): 35%
  Population Normal (%): 89%
  Population Pyknosed Nuclei (%): 43%
  Population Tubulin-Different-Phenotype (%): 22%
  Total Cell Count: 174
[6]
  Population Apoptotic (%): 70%
  Population Fragmented Nuclei (%): 23%
  Population Healthy Nuclei (%): 45%
  Population Hoechst High Intensity Objects (%): 11%
  Population Membrane Permeable-Phenotype (%): 44%
  Population Mitochondria Different-Phenotype (%): 68%
  Population Mitotic Cells (%): 29%
  Population Normal (%): 88%
  Population Pyknosed Nuclei (%): 30%
  Population Tubulin-Different-Phenotype (%): 36%
  Total Cell Count: 85
